Test results: ChEMBL document CHEMBL2010776, “Synthesis and structure elucidation of novel fused 1,2,4-triazine derivatives as potent inhibitors targeting CYP1A1 activity” (Bioorg Med Chem, 2012)

How the values were obtained:
Cytochrome P450 1A1 = molecular target: T1, Cytochrome P450 1A1 (Rattus norvegicus, UniProt P00185); experiment: Inhibition of CYP1A1 activity in rat liver microsomes using benzo[alpha]pyrene as substrate after 10 mins by fluorescence analysis; parameters: species or system Microsome
T1 sequence (P00185 whole entry): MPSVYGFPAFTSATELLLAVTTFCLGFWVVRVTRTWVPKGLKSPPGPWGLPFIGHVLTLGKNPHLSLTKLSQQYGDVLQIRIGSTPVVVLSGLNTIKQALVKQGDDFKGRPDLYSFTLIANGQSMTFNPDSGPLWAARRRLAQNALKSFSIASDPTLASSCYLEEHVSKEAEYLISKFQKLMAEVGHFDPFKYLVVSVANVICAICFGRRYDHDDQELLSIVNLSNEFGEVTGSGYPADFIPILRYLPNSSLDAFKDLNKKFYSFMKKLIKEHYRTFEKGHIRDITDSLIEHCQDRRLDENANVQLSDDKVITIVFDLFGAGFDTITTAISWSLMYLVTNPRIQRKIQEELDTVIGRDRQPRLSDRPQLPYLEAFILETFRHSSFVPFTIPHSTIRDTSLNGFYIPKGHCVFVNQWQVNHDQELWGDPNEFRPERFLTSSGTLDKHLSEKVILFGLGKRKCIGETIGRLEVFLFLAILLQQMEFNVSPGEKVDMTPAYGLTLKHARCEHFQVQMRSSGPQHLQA
How it was run: (§1)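 AHH assay, 1 mL mix: 50 mM Tris–HCl pH 7.4, […], 100 nmol test compound, 0.1 mL microsomal protein (10 mg/mL) from PAH-induced rat liver (105,000 g pellet, resuspended in 0.1 M K phosphate pH 7.4). Started with 100 nmol benzo[a]pyrene, 37 °C 10 min, acetone stop; 3-OH-BaP hexane-extracted, fluorescence ex 396/em 522 nm; percent change in activity.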

CYP1A1 = molecular target: T2, CYP1A1 (Rattus norvegicus, UniProt P00185); experiment: Inhibition of CYP1A1 activity in rat liver microsomes using benzo[alpha]pyrene as substrate at 100 nmol after 10 mins by fluorescence analysis; parameters: species or system Microsome; details: probe benzo[alpha]pyrene; how it was run: as §1
T2 sequence (P00185 whole entry): T1 sequence (P00185 whole entry)

Mus musculus [1] = experiment: Acute toxicity in mouse assessed as tolerability up to 150 mg/kg, ip; format: organism-based; parameters: dose 150 mg/kg, route intraperitoneal; details: in vivo
How it was run: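 Mice in groups of six; compound suspended in corn oil and given intraperitoneally at 1, 5, 10, 50 or 150 mg/kg; vehicle-only control group. Body weight recorded before dosing and on days 7 and 14 (termination).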

[2] = Toxicity in po dosed mouse; format: organism-based; details: in vivo
Mus musculus [3] = experiment: Acute toxicity in mouse assessed as tolerability up to 350 mg/kg, po; format: organism-based; parameters: dose 350 mg/kg, route oral; details: in vivo

SMILES | IC50 (Cytochrome P450 1A1) | inhibition at 10 min (CYP1A1) | Activity (Mus musculus [1]) | LD50 [2] | Activity (Mus musculus [3])
CC(=O)N1N=C2N(N=C(Cc3ccccc3)C(=O)N2N(C(C)=O)C(C)=O)C1c1ccccc1 (stereo unspecified) | 24.2 nM | 20.6% |  |  | 
COc1ccc(CC2=NN3C(=NN(C(C)=O)C3c3ccccc3)N(N(C(C)=O)C(C)=O)C2=O)cc1 (stereo unspecified) | 86.7 nM | 57.6% |  |  | 
COc1ccc(C2N(C(C)=O)N=C3N2N=C(Cc2ccccc2)C(=O)N3N(C(C)=O)C(C)=O)cc1 (stereo unspecified) | 9.71 nM | 51.5% |  |  | 
COc1ccc(CC2=NN3C(=NN(C(C)=O)C3(C)c3ccc(C)cc3)N(N(C(C)=O)C(C)=O)C2=O)cc1 (stereo unspecified) | 10.4 nM | 48.2% |  |  | 
CC(=O)NN1C(=O)C(Cc2ccccc2)=NN2C1=NN(C(C)=O)C2(C)c1ccccc1 (stereo unspecified) | 13.2 nM | 37.9% |  |  | 
COc1ccc(CC2=NN3C(=NN(C(C)=O)C3(C)c3ccccc3)N(NC(C)=O)C2=O)cc1 (stereo unspecified) | 8.36 nM | 59.8% |  |  | 
CC(=O)NN1C(=O)C(Cc2ccccc2)=NN2C1=NN(C(C)=O)C2(C)c1ccc(C)cc1 (stereo unspecified) | 6.62 nM | 75.6% |  |  | 
Nn1c(N/N=C2\C(=O)Nc3ccccc32)nnc(Cc2ccccc2)c1=O | 5.42 nM | 92.2% | Non-toxic | > 350 mg/kg | Non-toxic
COc1ccc(Cc2nnc(N/N=C3\C(=O)Nc4ccccc43)n(N)c2=O)cc1 | 5.53 nM | 90.5% | Non-toxic | > 350 mg/kg | Non-toxic
CC(=O)N1C(=O)C2(c3ccccc31)N(C(C)=O)N=C1N(N(C(C)=O)C(C)=O)C(=O)C(Cc3ccccc3)=NN12 (stereo unspecified) | 7.74 nM | 64.6% |  |  | 
COc1ccc(CC2=NN3C(=NN(C(C)=O)C34C(=O)N(C(C)=O)c3ccccc34)N(N(C(C)=O)C(C)=O)C2=O)cc1 (stereo unspecified) | 61.4 nM | 81.5% | Non-toxic | > 350 mg/kg | Non-toxic
CC(=O)NN1C(=O)C(Cc2ccccc2)=NN2C1=NN(C(C)=O)C2(C)c1ccc(Cl)cc1 (racemic) | 5.69 nM | 87.9% | Non-toxic | > 350 mg/kg | Non-toxic
